ChEMBL document CHEMBL3259519, “Targeting triple-negative breast cancer cells with 6,7-bis(hydroxymethyl)-1H,3H-pyrrolo[1,2-c]thiazoles” (Eur J Med Chem, 2014)
pIC50: −log10 of the molar value. The source made the active and inactive calls. The calls are words filed in the database; no cut-off is given here.

Columns and labels:
MCF7 [1] = assay: Cell cycle arrest in human MCF7 cells expressing ER and BRCA2 assessed as decrease in accumulation at G0/G1 phase at IC50 after 48 hrs by propidium staining-based FACS analysis; assay type: functional
Procedure, shortened: (§1)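 2x10^6 cells were attached overnight, then exposed to IC50 for 48 h (DMSO 0.1%). They were fixed in ice-cold 70% ethanol for 30 min in the dark, PBS-washed and stained with PI/RNase for 15 min at RT. Flow cytometry used 488 nm excitation and a 585/42 filter. Sub-G0, G0/G1, S and G2/M fractions were reported as mean ± SD (n≥5).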

HCC1806 [2] = assay: Induction of apoptosis in triple negative ER, PR, HER2-deficient human HCC1806 cells assessed as increase of necrotic cells at IC50 after 48 hrs by Annexin V/propidium iodide staining-based flow cytometry relative to control; assay type: functional, cell-based
Procedure, shortened: (§2)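 2x10^6 cells were attached overnight, then given IC50 for 48 h (DMSO 0.1%). PBS-washed cells were stained with Annexin V-FITC and PI in binding buffer for 15 min at 4 °C in the dark. Flow cytometry used 488 nm excitation. Cells were gated as viable, apoptotic, late apoptotic/necrotic or necrotic, reported as mean ± SD (n≥5).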

HCC1954 [3] = assay: Antiproliferative activity against human HCC1954 cells expressing HER2 assessed as growth inhibition after 48 hrs by MTT assay; assay type: functional, cell-based; details: HCC1954, 48 h
Procedure, shortened: (§3)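 Cells were seeded at 2x10^4/well and left to attach overnight. Compounds in DMSO were diluted in medium and applied for 24, 48, 72 or 96 h. Cells were then PBS-washed and given 0.5 mg/mL MTT (pH 7.4) at 37 °C for 4 h. Formazan was dissolved in acid isopropanol. IC50 came from dose-response curves by exponential decay fitting (r2>0.9), with 95% CI.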

MCF7 [4] = assay: Induction of apoptosis in human MCF7 cells expressing ER and BRCA2 assessed as increase of necrotic cells at IC50 after 48 hrs by Annexin V/propidium iodide staining-based flow cytometry relative to control; assay type: functional, cell-based; procedure, shortened: as §2
HCC1806 [5] = assay: Cytotoxicity against ER, PR, HER2-deficient human HCC1806 cells as reduction of survival factor at IC50 incubated for 48 hrs measured after 12 days by crystal violet staining-based clonogenic assay; assay type: functional
HCC1806 [6] = assay: Cell cycle arrest in ER, PR, HER2-deficient human HCC1806 cells as accumulation at G2/M phase at IC50 after 48 hrs by propidium staining-based FACS analysis; assay type: functional; procedure, shortened: as §1
HCC1806 [7] = assay: Cell cycle arrest in ER, PR, HER2-deficient human HCC1806 cells as blockade at G0/G1 phase at IC50 after 48 hrs by propidium staining-based FACS analysis; assay type: functional; procedure, shortened: as §1
MCF7 [8] = assay: Cell cycle arrest in human MCF7 cells expressing ER and BRCA2 assessed as increase in accumulation at S phase at IC50 after 48 hrs by propidium staining-based FACS analysis; assay type: functional; procedure, shortened: as §1
HCC1806 [9] = assay: Antiproliferative activity against ER, PR, HER2-deficient human HCC1806 cells as growth inhibition after 96 hrs by MTT assay; assay type: functional, cell-based; details: HCC1806, 96 h; procedure, shortened: as §3
MCF7 [10] = assay: Induction of DNA strand break in human MCF7 cells expressing ER and BRCA2 at 3 x IC50 after 48 hrs by alkaline comet assay; assay type: functional, cell-based
Procedure, shortened: (§4)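 5x10^5 cells got IC50 or 3x IC50 for 48 h (DMSO 0.1%); H2O2-treated cells served as positive control. Cells in 1% low-melt agarose went onto slides precoated with normal-melt agarose. Slides were lysed overnight in alkaline buffer (2.5 M NaCl, EDTA, Tris, DMSO, Triton X-100). Electrophoresis ran in 300 mM NaOH/1 mM EDTA (pH>13) at 25 V for 15 min. Slides were neutralized in Tris pH 7.4 and stained with 25 µg/mL ethidium bromide for fluorescence microscopy.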

HCC1954 [11] = assay: Antiproliferative activity against human HCC1954 cells expressing HER2 assessed as growth inhibition after 72 hrs by MTT assay; assay type: functional, cell-based; details: HCC1954, 72 h; procedure, shortened: as §3
MCF7 [12] = assay: Cytotoxicity against human MCF7 cells expressing ER and BRCA2 assessed as reduction of total protein content at IC50 after 48 hrs by SRB assay relative to control; assay type: functional; design: scale not given: the % may be the effect or the level left
HCC1806 [13] = assay: Induction of DNA strand break in ER, PR, HER2-deficient human HCC1806 cells at IC50 after 48 hrs by alkaline comet assay; assay type: functional, cell-based; procedure, shortened: as §4
HCC1806 [14] = assay: Induction of DNA strand break in ER, PR, HER2-deficient human HCC1806 cells at 3 x IC50 after 48 hrs by alkaline comet assay; assay type: functional, cell-based; procedure, shortened: as §4
MCF7 [15] = assay: Cell cycle arrest in human MCF7 cells expressing ER and BRCA2 assessed as blockade at G2/M phase at IC50 after 48 hrs by propidium staining-based FACS analysis; assay type: functional; procedure, shortened: as §1
HCC1806 [16] = assay: Induction of apoptosis in triple negative ER, PR, HER2-deficient human HCC1806 cells assessed as increase of late apoptotic/nectrotic cells at IC50 after 48 hrs by Annexin V/propidium iodide staining-based flow cytometry relative to control; assay type: functional, cell-based; procedure, shortened: as §2
HCC1806 [17] = assay: Cytotoxicity against ER, PR, HER2-deficient human HCC1806 cells as reduction of total protein content at IC50 incubated for 48 hrs by SRB assay relative to control; assay type: functional; design: scale not given: the % may be the effect or the level left
MCF7 [18] = assay: Induction of DNA strand break in human MCF7 cells expressing ER and BRCA2 at IC50 after 48 hrs by alkaline comet assay; assay type: functional, cell-based; procedure, shortened: as §4
MCF7 [19] = assay: Induction of apoptosis in human MCF7 cells expressing ER and BRCA2 assessed as increase of late apoptotic/nectrotic cells at IC50 after 48 hrs by Annexin V/propidium iodide staining-based flow cytometry relative to control; assay type: functional, cell-based; procedure, shortened: as §2
HCC1954 [20] = assay: Antiproliferative activity against human HCC1954 cells expressing HER2 assessed as growth inhibition after 96 hrs by MTT assay; assay type: functional, cell-based; details: HCC1954, 96 h; procedure, shortened: as §3
MCF7 [21] = assay: Cytotoxicity against human MCF7 cells expressing ER and BRCA2 assessed as reduction of survival factor at IC50 incubated for 48 hrs measured after 12 days by crystal violet staining-based clonogenic assay; assay type: functional, cell-based
HCC1806 [22] = assay: Induction of apoptosis in triple negative ER, PR, HER2-deficient human HCC1806 cells assessed as decrease of viable cells at IC50 after 48 hrs by Annexin V/propidium iodide staining-based flow cytometry relative to control; assay type: functional; procedure, shortened: as §2
HCC1806 [23] = assay: Antiproliferative activity against ER, PR, HER2-deficient human HCC1806 cells as growth inhibition after 24 hrs by MTT assay; assay type: functional, cell-based; details: HCC1806, 24 h; procedure, shortened: as §3
HCC1806 [24] = assay: Antiproliferative activity against ER, PR, HER2-deficient human HCC1806 cells as growth inhibition after 72 hrs by MTT assay; assay type: functional, cell-based; details: HCC1806, 72 h; procedure, shortened: as §3
HCC1954 [25] = assay: Antiproliferative activity against human HCC1954 cells expressing HER2 assessed as growth inhibition after 24 hrs by MTT assay; assay type: functional, cell-based; details: HCC1954, 24 h; procedure, shortened: as §3
HCC1806 [26] = assay: Cell cycle arrest in ER, PR, HER2-deficient human HCC1806 cells as accumulation at S phase at IC50 after 48 hrs by propidium staining-based FACS analysis; assay type: functional; procedure, shortened: as §1
MCF7 [27] = assay: Induction of apoptosis in human MCF7 cells expressing ER and BRCA2 assessed as decrease in viable cells at IC50 after 48 hrs by Annexin V/propidium iodide staining-based flow cytometry relative to control; assay type: functional; procedure, shortened: as §2
HCC1806 [28] = assay: Antiproliferative activity against ER, PR, HER2-deficient human HCC1806 cells as growth inhibition after 48 hrs by MTT assay; assay type: functional, cell-based; details: HCC1806, 48 h; procedure, shortened: as §3
MCF7 [29] = assay: Antiproliferative activity against human MCF7 cells expressing ER and BRCA2 assessed as growth inhibition after 24 hrs by MTT assay; assay type: functional, cell-based; details: MCF7, 24 h; procedure, shortened: as §3
MCF7 [30] = assay: Antiproliferative activity against human MCF7 cells expressing ER and BRCA2 assessed as growth inhibition after 72 hrs by MTT assay; assay type: functional, cell-based; details: MCF7, 72 h; procedure, shortened: as §3
MCF7 [31] = assay: Antiproliferative activity against human MCF7 cells expressing ER and BRCA2 assessed as growth inhibition after 48 hrs by MTT assay; assay type: functional, cell-based; details: MCF7, 48 h; procedure, shortened: as §3
MCF7 [32] = assay: Antiproliferative activity against human MCF7 cells expressing ER and BRCA2 assessed as growth inhibition after 96 hrs by MTT assay; assay type: functional, cell-based; details: MCF7, 96 h; procedure, shortened: as §3

## Cc1c(CO)c(CO)c2n1[C@@H](c1ccccc1)SC2
MCF7 [1]
  Activity: Active
HCC1806 [2]
  Activity: Active
HCC1954 [3]
  pIC50: 4.57
MCF7 [4]
  Activity: Active
HCC1806 [5]
  Activity: <2%
HCC1806 [6]
  Activity: inactive
HCC1806 [7]
  Activity: Active
MCF7 [8]
  Activity: Active
HCC1806 [9]
  pIC50: 4.86
MCF7 [10]
  Activity: Active
HCC1954 [11]
  pIC50: 4.58
MCF7 [12]
  Activity: 50%
HCC1806 [13]
  Activity: Active
HCC1806 [14]
  Activity: Active
MCF7 [15]
  Activity: Active
HCC1806 [16]
  Activity: Active
HCC1806 [17]
  Activity: 50%
MCF7 [18]
  Activity: Active
MCF7 [19]
  Activity: Active
HCC1954 [20]
  pIC50: 4.60
MCF7 [21]
  Activity: Active
HCC1806 [22]
  Activity: 60%
HCC1806 [23]
  pIC50: < 4.00
HCC1806 [24]
  pIC50: 4.29
HCC1954 [25]
  pIC50: 4.01
HCC1806 [26]
  Activity: inactive
MCF7 [27]
  Activity: 55%
HCC1806 [28]
  pIC50: 4.09

## Cc1c(CO)c(CO)c2n1[C@H](c1ccccc1)SC2(C)C
MCF7 [29]
  pIC50: < 4.00
HCC1954 [3]
  pIC50: 4.16
MCF7 [30]
  pIC50: < 4.00
MCF7 [31]
  pIC50: < 4.00
HCC1806 [9]
  pIC50: 4.67
HCC1954 [11]
  pIC50: 4.25
HCC1954 [20]
  pIC50: 4.47
MCF7 [32]
  pIC50: < 4.00
HCC1806 [23]
  pIC50: < 4.00
HCC1806 [24]
  pIC50: 4.57
HCC1954 [25]
  pIC50: 4.00
HCC1806 [28]
  pIC50: 4.38

## Cc1c(CO)c(CO)c2n1[C@H](c1ccccc1)SC2
HCC1954 [3]
  pIC50: 4.25
HCC1806 [9]
  pIC50: 4.54
HCC1954 [11]
  pIC50: 4.83
HCC1954 [20]
  pIC50: 4.93
HCC1806 [23]
  pIC50: < 4.00
HCC1806 [24]
  pIC50: 4.11
HCC1954 [25]
  pIC50: < 4.00
HCC1806 [28]
  pIC50: 4.20
